Assay outcomes: PubChem, The Scripps Research Institute Molecular Screening Center
M1 antag: antagonists of human M1 muscarinic receptor; inhibition, % at 3 µM; P11229; CHO-K1 hM1, Fluo-8 calcium fluorescence, ACh EC80 antagonist; hit rate 1.3% among 360,000; AID 588852;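 active means percent inhibition above its own plate's cutoff, namely the mean of that plate's compound wells plus 3 SD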;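 further: peak over basal fluorescence ratio during 140 s after agonist addition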
M1 PAM: potentiates human M1 receptor response to acetylcholine; AID 588819; activation, % at 3 µM; CHO-K1 hM1, Fluo-8 calcium fluorescence, ACh EC20; 0% = ACh EC20, 100% = maximal ACh; P11229; hit rate 0.088% among 360,000; in the data active means activation above about 19%, passing the limit was not always enough
TAAR1 ag: human TAAR1 agonism; CHO RD-HGA16 TAAR1, Fluo-8 calcium fluorescence; vehicle wells 0%, saturating PEA agonist 100%; Q96RJ0; activation, % at 3 µM; AID 624467; hit rate 0.99% among 360,000;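 active means activation above the mean activation of all test compounds in the run plus 3 SD, cut at about 38% in these data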
Target sequence (Q96RJ0 whole entry, looked up): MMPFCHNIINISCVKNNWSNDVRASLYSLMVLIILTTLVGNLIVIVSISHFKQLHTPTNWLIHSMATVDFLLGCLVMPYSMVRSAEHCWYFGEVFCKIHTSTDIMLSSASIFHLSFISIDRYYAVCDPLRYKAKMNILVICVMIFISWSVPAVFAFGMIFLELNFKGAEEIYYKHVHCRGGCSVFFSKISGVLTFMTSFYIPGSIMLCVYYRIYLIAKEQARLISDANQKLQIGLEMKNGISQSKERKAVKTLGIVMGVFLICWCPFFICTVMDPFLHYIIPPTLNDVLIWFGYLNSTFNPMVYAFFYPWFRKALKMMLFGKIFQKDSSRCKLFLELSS
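System: CHO-derived RD-HGA16 cells with stable Gα16 and human TAAR1 / Times: 17-24 h plating, Fluo-8 75 min 37 °C, 30 min RT / Technique: calcium-sensitive Fluo-8 signal, excitation 470-495, emission 515-575 nm / Measure: % activation relative to PEA EC100 response / Benchmarks: DMSO and PEA EC100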
CHRM1 agonist: agonists of human M1 muscarinic receptor. activation, % at 3 µM. CHO-K1 hM1, Fluo-8 calcium fluorescence, agonist mode; 0% DMSO, 100% acetylcholine EC100. P11229. AID 588814. hit rate 0.33% among 360,000;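 active means activation above the run's mean compound activation plus 3 SD, cut at about 16% in these data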;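 further: peak over basal fluorescence ratio within a 140 s kinetic read after compound addition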
TAAR1 antagonist: antagonists of human TAAR1 | Q96RJ0 | CHO RD-HGA16 TAAR1, Fluo-8 calcium fluorescence, antagonist | inhibition, % at 3 µM | hit rate 1.5% among 360,000 | AID 624466;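 active means inhibition above a per-plate cutoff, the mean inhibition of test compounds on that plate plus 3 SD, cut at about 49% in these data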
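Material: CHO RD-HGA16 cells bearing hTAAR1; compound dosing: one-point dosing, 3 µM nominal final; schedule: dye loading 75 min at 37 °C, then 30 min room temperature; measured by: calcium fluorescence with Fluo-8; control set: vehicle and agonist controls; replication: n of 1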
A number is an active result; – = inactive; · = no result given. Shown are actives, neighbours in structure and some others; about 3.4% of the full set was active somewhere.

SMILES	M1 antag	M1 PAM	TAAR1 ag	CHRM1 agonist	TAAR1 antagonist
O=C(c1ccc(S(=O)(=O)c2cccc(Cl)c2)c([N+](=O)[O-])c1)N1CCN(c2ccccn2)CC1	58	–	–	–	–
COc1ccc(C(=O)Nc2cccc(S(=O)(=O)N3CCCC3)c2)cc1S(=O)(=O)N1CCOCC1	43	–	–	–	–
CCNC(=O)CON=C1c2ccccc2-c2ccccc21	–	–	–	–	–
CCN(CC)CCOC(=O)c1ccc(NC(=O)CCCN2C(=O)/C(=C/c3cccs3)SC2=S)cc1	36.0	–	–	–	–
COCCn1c(SCC(=O)Nc2ccc3[nH]c(=O)[nH]c3c2)nc2ccccc21	38.2	–	–	–	–
CON(Cc1ccccc1)S(=O)(=O)c1ccccc1Br	·	·	–	·	–
CNc1ccccc1C(=O)OCC(=O)Nc1ccc2c(c1)OCO2	–	–	–	–	–
CCCCNC(=O)C1(C)CCCCN1Cc1ccccc1-c1ccccc1 (stereo unspecified)	31	–	–	–	–
O=C(c1ccc(CSc2nc3ccncc3[nH]2)cc1)N1CCN(c2cccc(Cl)c2)CC1	35.7	–	–	–	–
O=C(NC1CCCCC1)C1c2ccccc2OCC(=O)N1CC(F)(F)F (stereo unspecified)	·	·	–	·	–
O=C(c1cnccn1)N1CCc2ccccc2C1	–	–	–	–	–
C[C@H](CO)N1C[C@H](C)[C@@H](CN(C)C(=O)Nc2ccc(C(F)(F)F)cc2)Oc2c(NC(=O)Nc3ccc(C(F)(F)F)cc3)cccc2C1=O	–	–	–	–	57.8
NS(=O)(=O)c1ccc(CCNC(=O)c2cc(-c3ccccc3)nc3ccccc23)cc1	–	–	–	–	–
COc1ccc(CCC(C)N2CCC(Oc3ccc(C(=O)N4CCCC4)cc3)CC2)cc1 (stereo unspecified)	67.4	–	–	–	–
O=C(Nc1ccccc1-c1ccccc1)NC1CCN(CC(=O)N2CCOCC2)CC1	35	–	–	–	–
CC1(C)N=C(N)N=C(N)N1c1ccc(CCCCc2ccccc2)cc1	57.5	–	–	–	–
Cc1ccc(C(=O)Oc2cccc(NC(=O)c3cccs3)c2)cc1S(=O)(=O)N1CCOCC1	–	–	–	–	57
Cc1cc(=O)c2c(ccc3c(=O)cc(C)[nH]c32)[nH]1	·	·	–	·	–
Cc1ccc(C2NC(=S)NC3=C2C(=O)CC(C)(C)C3)cc1 (stereo unspecified)	–	–	–	–	–
O=Nc1c(O)n(Cc2cccc(Cl)c2)c2ccccc12	–	26.1	–	19.9	–
Cc1nc2sccn2c(=O)c1S(=O)(=O)Nc1ccc(N2CCN(S(C)(=O)=O)CC2)cc1	–	–	–	–	59.6
Cc1ccc(C2NC(=O)c3[nH]nc(-c4ccccc4)c32)cc1 (stereo unspecified)	·	·	–	·	–
Nc1sccc1C(=O)NCc1ccccc1	·	·	–	·	–
O=C(Nc1ccc(S(=O)(=O)N2CCCC2)cc1)c1ccc(CN2CCc3ccccc3C2)cc1	39	–	–	–	–
CN1OC[C@@H]2CN(C(=O)CCc3ccccc3)[C@H](c3ccc(N4CCCCC4)cc3)C[C@@H]21	–	–	–	–	–
SMILES	M1 antag	M1 PAM	TAAR1 ag	CHRM1 agonist	TAAR1 antagonist
Cc1cc(C)n(-c2ccc(C(=O)N3CCc4ccccc43)cc2)n1	–	–	–	–	–
C#CCn1c2ccccc2c(=O)n1CCOc1ccccc1OC	·	·	–	·	–
CC(C)C[C@H]1CNC(=S)N1CC1CCN(CC2CCCC2)CC1	–	–	–	–	–
O=C(Nc1ccc2c(c1)OCCO2)c1c(Cl)cccc1Cl	32	–	–	–	–
O=C1N/C(=N\S(=O)(=O)Cc2ccccc2)S/C1=C/c1cc([N+](=O)[O-])ccc1O	36.7	–	57.4	29.5	72.2
Cc1ccc(CNc2nc(NCC3CC3)nc3ccsc23)c(C)c1	–	–	–	–	–
O=C(CN1CCOCC1)Nc1ccccc1F	–	30.3	–	–	–
CCCC(C)(C)C(=O)N1CCC1(C)C(=O)Nc1ccc2c(c1)OCCO2 (stereo unspecified)	–	–	–	–	–
Cc1ccc(S(=O)(=O)N2C[C@H]3C(=O)C[C@@H](c4ccc(Cl)cc4)N(S(=O)(=O)c4ccc(C)cc4)[C@H]3C[C@H]2c2ccccc2)cc1	–	–	–	–	–
CC[C@H](C)Cc1cn([C@@H](CCCN=C(NC(=O)OC(C)(C)C)NC(=O)OC(C)(C)C)C(=O)NCCCCCCCCCCC(=O)N2CCN(C(=O)OC(C)(C)C)CC2)nn1	–	–	·	–	·
O=C(Nc1ccc(N2CCOCC2)cc1)Nc1ccc2nc(-c3ccco3)c(-c3ccco3)nc2c1	33.4	–	–	–	48.9
COc1ccc(C2CC=C(C(C)=O)CN2S(=O)(=O)c2ccc(Cl)cc2)cc1 (stereo unspecified)	–	–	–	–	–
Cc1ccc(-c2nc3ccc(C)cn3c2CC2CCCCC2)cc1	·	·	–	·	–
O=C(NCc1ccncc1)c1cccc(Cn2cc(Br)cn2)c1	96.8	–	–	–	–
COC(=O)C1=CN(c2cccc(OCc3ccccc3)c2)C(N)=C(C#N)C1c1cccc(OC)c1OC (stereo unspecified)	·	·	–	·	–
CCN(CC)CCNC(=O)c1ccc(NC(=O)c2ccc(Cl)c(S(=O)(=O)N3CCCCCC3)c2)cc1	100	–	–	–	–
Cc1ccccc1C(=O)NCC(=O)N1CCN(C/C=C/c2ccccc2)CC1	33.3	–	–	23.0	–
O=C(CCCN1CCC(C(=O)c2ccc(F)cc2)CC1)c1ccc(F)cc1	89	–	–	–	–
C#CCNC(=O)c1ccc(OCc2ccccc2)cc1Cl	–	–	–	–	–
COc1cccc(/C=N/n2c(-c3n[nH]c4c3CCC4)n[nH]c2=S)c1OC	76	–	–	–	–
CCCCN(C(=O)c1ccc(Cl)cc1)C1CC2CCC(C1)N2C (stereo unspecified)	28	–	–	–	–
Cc1cn([C@H]2C[C@H](O)[C@@H](CNC/C=C/c3ccccc3[N+](=O)[O-])O2)c(=O)[nH]c1=O	–	–	–	–	–
Brc1ccc2c(c1)OCCOCCOc1cc(Br)ccc1OCCOCCOCCO2	39	–	·	–	·
COc1ccc(OC)c(-c2c3cc(O)c(=O)cc-3oc3cc(O)c(O)cc23)c1	33	–	·	222	·
COc1ccc(C(=O)COC(=O)c2ccc3c(c2)NC(=O)CS3)c(OC)c1	–	–	–	–	–
N#Cc1ccc(/C=N/N=C(N)N)cc1	–	–	–	–	–
Cc1c(NC(=O)Nc2ccc(Cl)c(Cl)c2)sc(=S)n1C	–	–	41	–	–
O=C(Nc1ccc(C(=O)c2ccccc2)cc1)c1ccccc1	–	–	–	–	–
CCOC(=O)c1cccc(N/C=C/C(=O)c2ccc(OC)c(OC)c2)c1	29	–	–	–	–
